From ChEMBL document CHEMBL1129357, “4-[4-[(2-Hydroxybenzoyl)amino]phenyl]butyric acid as a novel oral delivery agent for recombinant human growth hormone” (1996)

System: Rattus norvegicus
Test: Ability to promote absorption of recombinant human growth hormone from the gastrointestinal tract in rats by using ELISA assay. (Compound dose 500 mg/kg, rhGH 6 mg/kg by OG administration)
Type: functional
Settings: not given
Outline: (§1)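 Male Sprague-Dawley rats, 225-250 g, in groups of six or seven, with free access to water for 24 h beforehand. Ketamine 44 mg/kg plus thorazine 1.5 mg/kg given just before dosing. Aqueous delivery agent, adjusted to pH 7.2-7.8, with rhGH, given by oral gavage or intracolonic instillation. Serum rhGH measured by ELISA; peak concentration in ng/mL reported as mean ± SD.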

Structure (SMILES)	Peak rhGH [ng/mL]
O=C(CCc1ccccc1)Nc1ccc(C(=O)O)cc1	3.3
O=C(Cc1ccccc1)Nc1ccc(C(=O)O)cc1	0
O=C(O)CCCc1ccc(NC(=O)c2cccc(-c3ccccc3)c2-c2ccccc2)cc1	5.9
O=C(O)CCCc1ccc(NC(=O)CC2CCCCC2)cc1	24.2
O=C(CC1CCCCC1)Nc1ccc(C(=O)O)cc1	0
O=C(CCCc1ccccc1)Nc1ccc(C(=O)O)cc1	11.9
O=C(CCCC1CCCCC1)Nc1ccc(C(=O)O)cc1	29.3
O=C(O)CCCc1ccc(NS(=O)(=O)c2ccccc2)cc1	28
O=C(O)CCCc1ccc(NC(=O)C2CCCCC2)cc1	63.8
O=C(O)Cc1ccc(NS(=O)(=O)c2ccccc2)cc1	0
O=C(O)c1ccc(NS(=O)(=O)c2ccccc2)cc1	13.7
O=C(O)CCCc1ccc(NC(=O)c2ccc(-c3ccccc3)cc2)cc1	39.9

System: Rattus norvegicus
Test: Ability to promote absorption of recombinant human growth hormone from gastrointestinal tract in rats by using ELISA assay at a of dose 25 mg/kg, rhGH 1 mg/kg by IC administration
Type: functional
Settings: not given
Outline: as §1

Structure (SMILES)	Peak rhGH [ng/mL]
COc1ccc(/C=C/C(=O)Nc2ccc(CCC(=O)O)cc2)cc1	5
COc1cccc(O)c1C(=O)Nc1ccc(CCC(=O)O)cc1	9.3
O=C(O)c1ccc(NC(=O)c2ccc(F)cc2)cc1	2.2
O=C(O)CCCc1ccc(NC(=O)c2ccccc2[N+](=O)[O-])cc1	14.9
O=C(O)CCCc1ccc(NCc2ccccc2O)cc1	32.5
O=C(O)CCCc1ccc(NC(=O)c2cccc([N+](=O)[O-])c2)cc1	33.5
CN(C)c1cccc(C(=O)Nc2ccc(CCCC(=O)O)cc2)c1	50.7
O=C(O)CCCc1ccc(NC(=O)CCOc2ccccc2)cc1	44.1
O=C(O)CCCc1ccc(NC(=O)Cc2ccccc2F)cc1	7.3
O=C(O)CCCc1ccc(NC(=O)CCC(=O)c2ccccc2)cc1	0.6
O=C(O)CCCc1ccc(NC(=O)c2c(O)cccc2O)cc1	20.9
O=C(O)CCCc1ccc(NC(=O)c2ccccc2OC(F)(F)F)cc1	56.8
Cc1cccc(C)c1C(=O)Nc1ccc(CCCC(=O)O)cc1	7.7
O=C(O)CCCc1ccc(NC(=O)c2ccc3c(c2)OCO3)cc1	0
O=C(O)CCc1ccc(NC(=O)c2ccccc2O)cc1	37.2
O=C(O)CCCc1ccc(NC(=O)CCCC2CCCCC2)cc1	26
O=C(O)CCCc1ccc(NC(=O)c2ccccc2C(=O)O)cc1	22.3
O=C(O)CCc1ccc(NC(=O)c2ccccc2[N+](=O)[O-])cc1	17.6
O=C(O)Cc1ccc(NC(=O)c2ccccc2O)cc1	5.6
O=C(O)CCCc1ccc(NC(=O)/C=C/c2ccccc2F)cc1	7.7
COc1ccccc1C(=O)Nc1ccc(CCCC(=O)O)cc1	17.8
O=C(O)c1ccc(NS(=O)(=O)c2ccccc2)cc1	0
COc1ccccc1/C=C/C(=O)Nc1ccc(CCC(=O)O)cc1	61.7
O=C(O)c1ccc(NC(=O)c2ccccc2O)cc1	0
O=C(O)CCCc1ccc(NC(=O)CCCCc2ccccc2)cc1	8.4
O=C(O)CCCc1ccc(NC(=O)C(O)C(O)c2ccccc2)cc1 (configuration not stated)	2.5

System: Rattus norvegicus
Test: Ability to promote absorption of recombinant human growth hormone (rhGH) from the gastrointestinal tract in rats by using ELISA assay. (Compound at a of dose 250 mg/kg, rhGH 6 mg/kg by OG administration)
Type: functional
Settings: not given
Outline: as §1

Structure (SMILES)	Peak rhGH [ng/mL]
O=C(O)CCCc1ccc(NS(=O)(=O)c2ccccc2)cc1	2.6

System: Rattus norvegicus
Test: Ability to promote absorption of recombinant human growth hormone from the gastrointestinal tract in rats by using ELISA assay. (Compound dose 200 mg/kg, rhGH 6 mg/kg by OG administration)
Type: functional
Settings: not given
Outline: as §1

Structure (SMILES)	Peak rhGH [ng/mL]
O=C(O)CCCc1ccc(NC(=O)C2CCCCC2C(=O)O)cc1 (configuration not stated)	0
CC(C)Cc1ccc(CC(=O)Nc2ccc(CCCC(=O)O)cc2)cc1	7.8
O=C(O)CCCc1ccc(NCc2ccccc2)cc1	20.4
O=C(O)CCCc1ccc(NC(=O)c2ccc(O)cc2O)cc1	16.9

System: Rattus norvegicus
Test: Ability to promote absorption of recombinant human growth hormone from the gastrointestinal tract in rats by using ELISA assay. (Compound dose 300 mg/kg, rhGH 6 mg/kg by OG administration)
Type: functional
Settings: not given
Outline: as §1

Structure (SMILES)	Peak rhGH [ng/mL]
O=C(O)Cc1ccc(NC(=O)CCc2ccccc2)cc1	12.6
O=C(O)c1ccc(NC(=O)c2ccc(F)cc2)cc1	1
CCC(C(=O)Nc1ccc(CCCC(=O)O)cc1)c1ccccc1 (configuration not stated)	5.9
O=C(O)CCCc1ccc(NC(=O)Cc2ccccc2)cc1	8.1
O=C(O)Cc1ccc(NC(=O)Cc2ccccc2)cc1	9
O=C(O)CCCc1ccc(NC(=O)Cc2ccccc2O)cc1	0
O=C(O)CCCc1ccc(NC(=O)c2ccccc2O)cc1	49.7
O=C(O)CCCc1ccc(NC(=O)c2ccccc2F)cc1	43.4
CC(C(=O)Nc1ccc(CCCC(=O)O)cc1)c1ccccc1 (configuration not stated)	2.3
O=C(O)Cc1ccc(NC(=O)CC2CCCCC2)cc1	15.7
COc1ccc(C(=O)Nc2ccc(CCCC(=O)O)cc2)cc1	0
O=C(O)CCCc1ccc(NC(=O)CCCc2ccccc2)cc1	17.9
O=C(O)CCCc1ccc(NC(=O)CCc2ccccc2)cc1	12.8
O=C(O)CCCc1ccc(NC(=O)c2ccc(F)cc2)cc1	2.8

System: Rattus norvegicus
Test: Ability to promote absorption of recombinant human growth hormone from the gastrointestinal tract in rats by using ELISA assay. (Compound dose 400 mg/kg, rhGH 6 mg/kg by OG administration)
Type: functional
Settings: not given
Outline: as §1

Structure (SMILES)	Peak rhGH [ng/mL]
CCC(C(=O)Nc1ccc(CCCC(=O)O)cc1)C1CCCCC1 (configuration not stated)	0.5
O=C(O)CCCc1ccc(NC(=O)c2ccc(-c3ccccc3)c(-c3ccccc3)c2)cc1	28.2
CC1CCC(C(=O)Nc2ccc(C(=O)O)cc2)CC1 (configuration not stated)	0
O=C(O)CCCc1ccc(NC(=O)/C=C/c2c(F)c(F)c(F)c(F)c2F)cc1	49.7
CC1CCC(C(=O)Nc2ccc(CCCC(=O)O)cc2)CC1 (configuration not stated)	41.6
O=C(O)CCCc1ccc(NC(=O)C2CCCCCC2)cc1	92.8
O=C(O)CCCc1ccc(NC(=O)/C=C/c2ccccc2)cc1	49.7
O=C(O)/C=C/c1ccc(NC(=O)c2ccccc2)cc1	6.5

System: Rattus norvegicus
Test: Ability to promote absorption of recombinant human growth hormone from the gastrointestinal tract in rats by using ELISA assay. (Compound dose 25 mg/kg, rhGH 6 mg/kg by OG administration)
Type: functional
Settings: in the assay text read “rhGH 1 mg/kg by IC administration” for “rhGH 6 mg/kg by OG administration”
Outline: as §1

Structure (SMILES)	Peak rhGH [ng/mL]
COc1ccccc1/C=C/C(=O)Nc1ccc(CCCC(=O)O)cc1	32.9

System: Rattus norvegicus
Test: Ability to promote absorption of recombinant human growth hormone from gastrointestinal tract in rats by using ELISA assay. (Compound dose 500 mg/kg, rhGH 6 mg/kg by OG administration)
Type: functional
Settings: not given
Outline: as §1

Structure (SMILES)	Peak rhGH [ng/mL]
O=C(O)CCCc1ccc(NC(=O)c2ccccc2)cc1	21.7

System: Rattus norvegicus
Test: Ability to promote absorption of recombinant human growth hormone (rhGH) from the gastrointestinal tract in rats by using ELISA assay. (Compound dose 300 mg/kg, rhGH 6 mg/kg by OG administration)
Type: functional
Settings: not given
Outline: as §1

Structure (SMILES)	Peak rhGH [ng/mL]
O=C(O)CCCc1ccc(NC(=O)c2ccccc2)cc1	5.4

System: Rattus norvegicus
Test: Ability to promote absorption of recombinant human growth hormone from the gastrointestinal tract in rats by using ELISA assay at a of dose 25 mg/kg, rhGH 1 mg/kg by IC administration
Type: functional
Settings: not given
Outline: as §1

Structure (SMILES)	Peak rhGH [ng/mL]
O=C(O)CCCc1ccc(NC(=O)c2cccc(Cl)c2)cc1	0
COc1ccccc1/C=C/C(=O)Nc1ccc(C(=O)O)cc1	30.4
O=C(O)CCCc1ccc(NC(=O)c2cccc(C(F)(F)F)c2)cc1	17.6
O=C(O)CCCc1ccc(NC(=O)c2ccccc2)cc1	17.5
O=C(O)CCCc1ccc(NC(=O)c2ccccc2O)cc1	64.7
O=C(O)CCCc1ccc(NC(=O)c2ccccc2F)cc1	20.8
O=C(O)CCCc1ccc(NC(=O)c2ccccc2Cl)cc1	52.2
Cc1ccccc1C(=O)Nc1ccc(CCCC(=O)O)cc1	9.08
Cc1ccccc1/C=C/C(=O)Nc1ccc(CCCC(=O)O)cc1	16.4
